A selection: hits, their analogues and other compounds. The true share with any hit is near 1.4%.
Myeloid diff MLP – compounds promoting myeloid differentiation; ER-HoxA9 myeloid progenitors, lysozyme-GFP differentiation, flow cytometry; calls only at 10 µM; 360,000 compounds, 1% hits;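 active means normalized GFP-positive differentiation at or above the plate's own cutoff, the solvent-only control mean plus 3 SD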;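 further: cells exposed to compound for four days before flow analysis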
T cell HTS – T cell immune modulation candidate | 2C CD8+ T cell-vesicle binding, flow cytometry; active compounds read low | response (vesicle binding), % at 7 µM | AID 2052 | 330,000 compounds, 0.068% hits;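 active means response, share of CD8 T cells binding vesicles, and their 90th percentile fluorescence all below set limits, cut at about 80% in these data, passing the limit was not always enough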;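 further: values below 100% mean blocked vesicle binding to the CD8+ T cells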
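Incubation: binding step 1.5 h, 37 °C, antibody labelling 20 min, ice; system: murine 2C transgenic CD8+ T lymphocytes; technique: cytometric PE anti-B7-1 and Alexa647 anti-CD8 signals after 1% paraformaldehyde fixation; also added: QL9-charged Drosophila Ld/ICAM-1/B7-1 vesicles; control set: naked versus QL9-loaded vesicles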
CASP6 VEID inh – inhibitors of human caspase-6 | purified caspase-6, Z-VEID-R110 cleavage fluorescence | 350,000 compounds, 0.53% hits | inhibition, % at 12.5 µM | AID 686996 | P55212;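 active means mean inhibition across replicates at least about 35%, with every replicate also reaching that limit, limit read from the data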
Target sequence (P55212 24-179 limits assumed): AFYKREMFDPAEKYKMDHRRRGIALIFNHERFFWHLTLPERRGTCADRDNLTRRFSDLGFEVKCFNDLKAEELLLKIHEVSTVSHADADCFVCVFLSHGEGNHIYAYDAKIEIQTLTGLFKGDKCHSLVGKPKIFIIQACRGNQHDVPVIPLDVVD
Target sequence (P55212 194-293 limits assumed): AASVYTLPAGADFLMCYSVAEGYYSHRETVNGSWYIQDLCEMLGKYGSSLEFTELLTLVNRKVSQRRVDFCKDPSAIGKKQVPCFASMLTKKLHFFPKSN
Vif inh – blocks HIV Vif function; AID 602346; 340,000 compounds, 0.35% hits; HEK293T cells, Vif self-association by quenched fluorescence, imaging, 24 h; inhibition, % at 7.49 µM; in the data active means inhibition above about 50%, passing the limit was not always enough
Hits are given with their value.

`O=C(C[C@H]1CC[C@@H]2[C@H](COC[C@H](O)CN2C(=O)Nc2ccc(Cl)c(Cl)c2)O1)NCc1ccccc1` gave CASP6 VEID inh inactive.
Screening Cc1ccn2c(C(=O)N/N=C\c3ccccc3[N+](=O)[O-])c(C)nc2c1 returned Myeloid diff MLP active, T cell HTS inactive and Vif inh inactive.
`CC(C)C(c1nnnn1Cc1ccc2c(c1)OCO2)N1CCN(c2ccccc2)CC1` (centres undefined) gave Myeloid diff MLP inactive, T cell HTS inactive and Vif inh inactive.
`COc1cc(NC(=O)c2ccc([N+](=O)[O-])o2)ccc1NC(=O)c1cccs1` gave Myeloid diff MLP active, T cell HTS inactive, CASP6 VEID inh inactive and Vif inh inactive.
Screening C=C(C)C(=O)Nc1cccc(C2=NOC3(C2)C[C@H](C(N)=O)N(C(=O)c2ccccc2C(=O)c2ccccc2)C3)c1 (some centres undefined) returned Myeloid diff MLP inactive, T cell HTS inactive, CASP6 VEID inh 63 and Vif inh inactive.
`CC(=O)N1[C@H](CO)[C@@H](c2ccccc2)C12CN(C(=O)Nc1ccccc1F)C2` gave CASP6 VEID inh inactive.
Cc1oc(-c2ccc(Cl)cc2)nc1CN1CCCC(C(=O)N2CCN(C(=O)c3ccco3)CC2)C1 (centres undefined) was read as Myeloid diff MLP active, T cell HTS inactive, CASP6 VEID inh inactive and Vif inh inactive.
`Cc1ccc(S(=O)(=O)Nc2c(C)nc3nc(C)[nH]n3c2=O)c(C)c1` gave Myeloid diff MLP inactive, T cell HTS inactive, CASP6 VEID inh inactive and Vif inh 63.8.
CCOC(=O)N1CCN(C(=O)Cn2nc(C)n3nc(-c4ccc(OC)cc4)cc3c2=O)CC1 was read as Myeloid diff MLP inactive, T cell HTS inactive, CASP6 VEID inh 37.8 and Vif inh inactive.
For Cc1cc(C)c([N+](=O)[O-])cc1NCC(=O)N1CCN(c2ccccc2)CC1 the results were Myeloid diff MLP active, T cell HTS inactive, CASP6 VEID inh inactive and Vif inh inactive.
Screening CCCn1c(=O)c2sccc2n2c(CCCC(=O)NCc3ccco3)nnc12 returned Myeloid diff MLP inactive, T cell HTS inactive, CASP6 VEID inh 58 and Vif inh inactive.
Screening COc1ccc(C2=Nn3c(nnc3-c3ccccc3OC)SC2)cc1OC returned Myeloid diff MLP inactive, T cell HTS inactive and Vif inh 55.
`CSc1ccccc1NC(=O)COc1nsnc1N1CCOCC1` gave Myeloid diff MLP active, T cell HTS inactive, CASP6 VEID inh inactive and Vif inh inactive.
CCOC(=O)Cn1c(COc2ccccc2OC)[n+](C)c2ccccc21 was read as Myeloid diff MLP inactive, T cell HTS inactive, CASP6 VEID inh inactive and Vif inh 66.
For CC(C)(C)c1ccc(OCC(=O)Nc2ccc3c4c(cccc24)C(=O)NC3=O)cc1 the results were Myeloid diff MLP active, CASP6 VEID inh inactive and Vif inh inactive.
Screening CO[C@@H]1CN(C)C(=O)c2cc(NC(=O)C3CCCC3)ccc2OC[C@@H](C)N(CCC(F)(F)F)C[C@H]1C returned CASP6 VEID inh inactive.
Screening CN1C(=O)c2cc(NC(=O)c3ccc(Cl)cc3)ccc2OC[C@@H]2O[C@H](CC(=O)NCc3cccc(F)c3)CC[C@H]21 returned CASP6 VEID inh inactive.
`N#C/C(=C\c1cn(Cc2ccccc2)c2ccccc12)C(=O)NCc1ccco1` gave Myeloid diff MLP inactive, T cell HTS inactive, CASP6 VEID inh inactive and Vif inh inactive.
For CCCCC[C@H](O)/C=C/C1C(=O)C=C[C@H]1C/C=C\CCCC(=O)OC (some centres undefined) the results were Myeloid diff MLP inactive and CASP6 VEID inh 53.
For C=CCOC(=O)C1=C[C@@H](c2ccc(Br)cc2)C[C@@H](OCCCCO)O1 the results were Myeloid diff MLP inactive, T cell HTS inactive, CASP6 VEID inh inactive and Vif inh 51.
Screening Cc1ccc(C)c(NC(=O)CN(C)C(=O)c2cccc(S(=O)(=O)N3CCCC3)c2)c1 returned Myeloid diff MLP inactive, CASP6 VEID inh inactive and Vif inh 53.
For Cn1c(/C(C#N)=C/c2cccc(O)c2)nc2ccccc21 the results were Myeloid diff MLP inactive, T cell HTS inactive, CASP6 VEID inh inactive and Vif inh inactive.
`COc1ccccc1CNc1ccc2c(c1)CCC2` gave Myeloid diff MLP active, T cell HTS inactive, CASP6 VEID inh inactive and Vif inh inactive.
O=C(Nc1ccc(S(=O)(=O)N2CCOCC2)cc1)c1ccc([N+](=O)[O-])o1 was read as Myeloid diff MLP inconclusive, T cell HTS inactive, CASP6 VEID inh inactive and Vif inh inactive.
For O=S(=O)(N[C@@H]1CC[C@@H](CCn2cc(C3(O)CCCC3)nn2)O[C@H]1CO)c1ccc(Cl)cc1 the results were CASP6 VEID inh inactive.
Screening Cc1ccc(OCC(=O)Nc2ccc3c(c2)C(=O)NC3=O)cc1 returned Myeloid diff MLP inactive, T cell HTS inactive, CASP6 VEID inh inactive and Vif inh inactive.
For CC(=O)Nc1ccc(NC(=S)NC(=O)/C=C/c2ccco2)cc1 the results were Myeloid diff MLP inactive, T cell HTS inactive, CASP6 VEID inh inactive and Vif inh inactive.
